pIC50: −log10 of the molar value.
Target: T1, Corticotropin-releasing factor receptor 1 (Rattus norvegicus, UniProt P35353)
T1 sequence (P35353 whole entry): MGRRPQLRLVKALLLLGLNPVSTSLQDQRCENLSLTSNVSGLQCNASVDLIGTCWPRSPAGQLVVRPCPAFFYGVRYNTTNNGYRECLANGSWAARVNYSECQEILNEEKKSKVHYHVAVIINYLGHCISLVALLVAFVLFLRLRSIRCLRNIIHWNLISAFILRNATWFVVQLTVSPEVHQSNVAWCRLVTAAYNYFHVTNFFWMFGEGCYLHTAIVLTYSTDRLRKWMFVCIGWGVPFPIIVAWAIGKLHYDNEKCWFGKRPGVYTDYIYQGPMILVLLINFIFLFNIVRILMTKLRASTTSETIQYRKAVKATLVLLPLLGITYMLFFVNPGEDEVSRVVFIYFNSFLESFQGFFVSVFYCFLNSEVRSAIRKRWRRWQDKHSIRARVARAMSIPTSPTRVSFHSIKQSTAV
Assay: Displacement of [125I]Tyr-ovine-CRF from CRF1 receptor in rat frontal cortex homogenate by gamma counting
Assay type: tissue-based
Summary of the method: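 Washed homogenates of frozen rat frontal cortex (CRF1, 25 μg/well) or porcine choroid plexus (CRF2, 10 μg/well) in 50 mM Hepes pH 7.0, 10 mM MgCl2, 2 mM EGTA, protease inhibitors, 0.005% Triton X-100. Ligand 150 pM 125I-ovine-CRF (CRF1) or 100 pM 125I-sauvagine (CRF2). Incubation 2 h at 21 °C, then filtration and gamma counting. Nonspecific binding: 1 μM CRF1 reference antagonist or 1 μM α-helical CRF(9-41). IC50 from 5- or 10-point curves by nonlinear regression.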

Structure (SMILES) | pIC50
COc1cc(Br)c2c(c1)OCCN2c1nc(Cl)cn([C@H](C)C2CC2)c1=O | 7.72
CC[C@H](C1CC1)n1cc(Cl)nc(Nc2c(C)cc(C)cc2C)c1=O | 9.20
C[C@@H](C1CC1)n1cc(Cl)nc(Nc2c(Cl)cc(C#N)cc2Cl)c1=O | 8.20
COc1ccc(Nc2nc(Cl)cn([C@H](C)C3CC3)c2=O)c(C(F)(F)F)n1 | 8.74
COc1ccc(Nc2nc(C)cn([C@H](C)C3CC3)c2=O)c(C(F)(F)F)n1 | 8.42
Cc1cc(C)c(Nc2nc(Cl)cn([C@H](C)C3CC3)c2=O)c(C)c1 | 8.77
CCCC(CCC)n1cc(Cl)nc(Nc2cc(C)c(OC)cc2C)c1=O | 9.21

More lines, in order of rising pIC50, values ahead:

pIC50 | Structure (SMILES)
6.55 | COC[C@@H](C1CC1)n1cc(Cl)nc(Nc2cc(C)c(O)cc2C)c1=O
6.74 | CC[C@H](C1CC1)n1cc(Cl)nc(Nc2ccc(Cl)cc2)c1=O
8.25 | C#Cc1cn([C@H](C)C2CC2)c(=O)c(Nc2ccc(OC)nc2C(F)(F)F)n1
8.82 | CCOc1cc(C)c(Nc2nc(Cl)cn([C@@H](COC)C3CC3)c2=O)cc1C
9.57 | CC[C@H](C1CC1)n1cc(Cl)nc(Nc2cc(C)c(OC)cc2C)c1=O
